Data taken from ChEMBL document CHEMBL1145160, “Neoclerodane diterpenes as a novel scaffold for mu opioid receptor ligands” (J Med Chem, 2005).
Calls of active or inactive are those of the source. The rule behind the calls is not given here.

How the values were obtained:
[1] = biological target: T1, Kappa-type opioid receptor (Homo sapiens, UniProt P41145); assay: Inhibition of [125I]- IOXY binding to human Opioid receptor kappa1
Mu-type opioid receptor [2] = biological target: T2, Mu-type opioid receptor (Homo sapiens, UniProt P35372); assay: Inhibition of [125I]- IOXY binding to human Opioid receptor mu1
[3] = biological target: Opioid receptors; delta & kappa (Homo sapiens) (UniProt P41145+P41143); assay: Relative affinity for human opioid receptor delta1 and kappa1; format: protein assay
[4] = biological target: Opioid receptors; mu & kappa (Homo sapiens) (UniProt P41145+P35372); assay: Relative affinity for human opioid receptor mu1 and kappa1; format: protein assay
[5] = biological target: T3, Delta-type opioid receptor (Homo sapiens, UniProt P41143); assay: Inhibition of [125I]- IOXY binding to human Opioid receptor delta1
Mu-type opioid receptor [6] = biological target: T2, Mu-type opioid receptor; assay: Stimulatory effect on [35S]-GTP gammaS binding to Opioid receptor mu1 expressed in CHO cells compared to 10 uM DAMGO; ND = Not determined; format: cell-based
Summary of the method: (§1)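 Membranes from CHO cells stably transfected with DNA for the human μ, δ or κ opioid receptor; agonist-stimulated [35S]GTPγS binding measured; potency given as EC50 ± SD, efficacy as Emax.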

[7] = biological target: T1, Kappa-type opioid receptor; assay: Stimulation of [35S]GTP-gamma-S, binding to Opioid receptor kappa1 expressed in CHO cells; format: functional, cell-based; summary of the method: as §1
[8] = biological target: T1, Kappa-type opioid receptor; assay: Stimulatory effect on [35S]GTP gammaS binding to Opioid receptor kappa1 expressed in CHO cells compared to 500 nM U50,488; format: functional, cell-based; summary of the method: as §1
Mu-type opioid receptor [9] = biological target: T2, Mu-type opioid receptor; assay: Stimulation of [35S]GTP-gamma-S, binding to Opioid receptor mu1 expressed in CHO cells; ND = Not determined; format: functional, cell-based; summary of the method: as §1
Mus musculus [10] = assay: In vivo opioid receptor activity in mouse p-phenylquinone writhing assay; format: functional
Mus musculus [11] = assay: In vivo antinociceptive activity against opioid receptor in mouse hot plate […] assay; No inhibition (inactive at 30 uM); format: functional, organism-based
Mus musculus [12] = assay: In vivo opioid receptor activity in mouse tail flick assay; format: functional
Mus musculus [13] = assay: In vivo antinociceptive activity against opioid receptor in mouse p-phenylquinone writhing test; No inhibition (inactive at 1 uM); format: functional, organism-based
Mus musculus [14] = assay: In vivo opioid receptor activity in mouse hot plate assay
[15] = biological target: T3, Delta-type opioid receptor; assay: Stimulation of [35S]-GTP gammaS binding to Opioid receptor delta 1 expressed in CHO cells; ND = Not determined; format: functional, cell-based; summary of the method: as §1
Mu-type opioid receptor [16] = biological target: T2, Mu-type opioid receptor; assay: Stimulatory effect on [35S]-GTP gammaS binding to Opioid receptor mu1 expressed in CHO cells compared to 10 uM DAMGO; format: cell-based; summary of the method: as §1
Mu-type opioid receptor [17] = biological target: T2, Mu-type opioid receptor; assay: Stimulation of [35S]GTP-gamma-S, binding to Opioid receptor mu1 expressed in CHO cells; format: functional, cell-based; summary of the method: as §1

Chain of Opioid receptors; delta & kappa (Homo sapiens) (P41143 whole entry, looked up): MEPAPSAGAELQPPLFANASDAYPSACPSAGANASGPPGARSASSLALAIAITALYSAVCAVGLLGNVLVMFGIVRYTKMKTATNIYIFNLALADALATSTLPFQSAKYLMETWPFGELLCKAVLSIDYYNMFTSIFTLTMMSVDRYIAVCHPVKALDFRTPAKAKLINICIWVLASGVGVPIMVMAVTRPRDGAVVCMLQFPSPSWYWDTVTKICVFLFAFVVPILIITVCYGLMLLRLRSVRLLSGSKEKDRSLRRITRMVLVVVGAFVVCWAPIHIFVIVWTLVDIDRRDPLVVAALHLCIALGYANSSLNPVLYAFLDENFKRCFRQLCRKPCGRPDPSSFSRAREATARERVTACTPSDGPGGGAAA
Chain of Opioid receptors; delta & kappa (Homo sapiens) (P41145 whole entry, looked up): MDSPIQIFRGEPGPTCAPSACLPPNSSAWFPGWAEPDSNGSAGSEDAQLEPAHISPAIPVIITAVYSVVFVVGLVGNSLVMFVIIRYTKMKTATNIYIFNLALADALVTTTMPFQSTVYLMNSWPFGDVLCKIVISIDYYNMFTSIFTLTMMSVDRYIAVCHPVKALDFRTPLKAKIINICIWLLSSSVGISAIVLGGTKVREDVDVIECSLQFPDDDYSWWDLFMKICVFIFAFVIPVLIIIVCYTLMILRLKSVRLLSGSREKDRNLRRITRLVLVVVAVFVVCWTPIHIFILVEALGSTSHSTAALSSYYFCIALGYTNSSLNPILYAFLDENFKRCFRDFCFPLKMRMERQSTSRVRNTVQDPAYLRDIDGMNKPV
T3 sequence (P41143 whole entry): as the sequence (P41143 whole entry, looked up) above
T2 sequence (P35372 whole entry): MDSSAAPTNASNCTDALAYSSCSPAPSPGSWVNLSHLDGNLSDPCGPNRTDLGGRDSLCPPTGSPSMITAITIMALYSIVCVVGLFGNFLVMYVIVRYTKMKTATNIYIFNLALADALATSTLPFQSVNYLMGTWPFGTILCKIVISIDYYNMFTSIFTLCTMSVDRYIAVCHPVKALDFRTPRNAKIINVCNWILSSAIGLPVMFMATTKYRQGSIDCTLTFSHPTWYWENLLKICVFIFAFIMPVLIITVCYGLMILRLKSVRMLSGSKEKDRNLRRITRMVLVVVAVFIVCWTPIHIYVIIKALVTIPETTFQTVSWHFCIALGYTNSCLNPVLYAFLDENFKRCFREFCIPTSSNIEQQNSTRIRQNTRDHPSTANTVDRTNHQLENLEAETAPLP
Chain of Opioid receptors; mu & kappa (Homo sapiens) (P35372 whole entry, looked up): as the sequence (P35372 whole entry) above
Chain of Opioid receptors; mu & kappa (Homo sapiens) (P41145 whole entry, looked up): as the sequence (P41145 whole entry, looked up) above
T1 sequence (P41145 whole entry): as the sequence (P41145 whole entry, looked up) above

Compound	Ki (Mu-type opioid receptor [2]) [µM]	Selectivity [3]	Selectivity [4]	Ki [5] [µM]	EC50 [7] [µM]	Emax [8] [%]	other results
COC(=O)[C@@H]1C[C@H](O)[C@H](O)[C@H]2[C@@]1(C)CC[C@H]1C(=O)O[C@H](c3ccoc3)C[C@]21C	5.74	> 3	2	> 10			Ki [1]: 3.19 µM
COC(=O)C(=O)O[C@H]1C[C@@H](C(=O)OC)[C@]2(C)CC[C@H]3C(=O)O[C@H](c4ccoc4)C[C@]3(C)[C@H]2C1=O	> 10	> 30	> 30	> 10			
COC(=O)[C@@H]1C[C@H](O)[C@H](O)[C@@H]2[C@@]3(C)C[C@@H](c4ccoc4)OC(=O)[C@H]3CC[C@]21C	> 10			> 10			Ki [1]: > 10 µM
COC(=O)[C@@H]1C[C@H](OC(=O)c2cccnc2)C(=O)[C@H]2[C@@]1(C)CC[C@H]1C(=O)O[C@H](c3ccoc3)C[C@]21C		3	0.04	4.82	5.74	76	Emax (Mu-type opioid receptor [6]): 110%; EC50 (Mu-type opioid receptor [9]): 2.1 µM
COC(=O)[C@@H]1C[C@H](OC(C)=O)C(=O)[C@H]2[C@@]1(C)CC[C@H]1C(=O)O[C@H](c3ccoc3)C[C@]21C [SALVINORIN A]							ED50 (Mus musculus [10]): 0.59 mg/kg; inhibition (Mus musculus [11]): inactive; ED50 (Mus musculus [12]): 1.98 mg/kg; inhibition (Mus musculus [13]): inactive
COC(=O)[C@@H]1C[C@H](OC(=N)C(Cl)(Cl)Cl)C(=O)[C@H]2[C@@]1(C)CC[C@H]1C(=O)O[C@H](c3ccoc3)C[C@]21C	> 10	95	> 150				
COC(=O)[C@@H]1C[C@H](OC(C)=O)[C@H](OC(C)=O)[C@H]2[C@@]1(C)CC[C@H]1C(=O)O[C@H](c3ccoc3)C[C@]21C	> 10	> 15	> 15	> 10			
C=CCNC(=O)O[C@H]1C[C@@H](C(=O)OC)[C@]2(C)CC[C@H]3C(=O)O[C@H](c4ccoc4)C[C@]3(C)[C@H]2C1=O	0.64	55	5	6.46			
CN1CC[C@]23c4c5ccc(O)c4O[C@H]2[C@@H](O)C=C[C@H]3[C@H]1C5 [MORPHINE]							ED50 (Mus musculus [14]): 0.8 mg/kg
COC(=O)[C@@H]1C[C@H](OC(=O)Nc2ccccc2)C(=O)[C@H]2[C@@]1(C)CC[C@H]1C(=O)O[C@H](c3ccoc3)C[C@]21C		2	0.2		0.48	100	EC50 [15]: 2.53 µM; Emax (Mu-type opioid receptor [16]): 92%; EC50 (Mu-type opioid receptor [9]): 0.59 µM
COC(=O)[C@@H]1C[C@H](OC(=O)C(C)C)C(=O)[C@H]2[C@@]1(C)CC[C@H]1C(=O)O[C@H](c3ccoc3)C[C@]21C	2.98		196	> 10	0.36	105	
COC(=O)[C@@H]1C[C@H](OS(C)(=O)=O)C(=O)[C@H]2[C@@]1(C)CC[C@H]1C(=O)O[C@H](c3ccoc3)C[C@]21C				> 10	0.03	112	
CCC(=O)O[C@H]1C[C@@H](C(=O)OC)[C@]2(C)CC[C@H]3C(=O)O[C@H](c4ccoc4)C[C@]3(C)[C@H]2C1=O	> 1	2730		6.69	0.14	110	
C=C(C)C(=O)O[C@H]1C[C@@H](C(=O)OC)[C@]2(C)CC[C@H]3C(=O)O[C@H](c4ccoc4)C[C@]3(C)[C@H]2C1=O	0.26	210	7	8.88			
COC(=O)[C@@H]1C[C@H](OC(=O)c2ccccc2)C(=O)[C@H]2[C@@]1(C)CC[C@H]1C(=O)O[C@H](c3ccoc3)C[C@]21C [HERKINORIN]		12	0.13	1.17	1.32	140	EC50 (Mu-type opioid receptor [17]): 0.5 µM; Emax (Mu-type opioid receptor [16]): 130%
COC(=O)[C@@H]1C[C@H](O[Si](C)(C)C)C(=O)[C@H]2[C@@]1(C)CC[C@H]1C(=O)O[C@H](c3ccoc3)C[C@]21C	> 10	> 7	> 7	> 10			
